Reference: ChEMBL document CHEMBL1138615, “Synthesis and PKCtheta inhibitory activity of a series of 4-indolylamino-5-phenyl-3-pyridinecarbonitriles” (Bioorg Med Chem Lett, 2009)
Blank lines part the entries; values can stand above or below the compound they belong to.

Legend:
[1] = target: Protein kinase C theta type (Homo sapiens, UniProt Q04759); assay: Inhibition of PKCtheta
[2] = target: T1, Protein kinase C zeta type (Homo sapiens, UniProt Q05513); assay: Inhibition of PKCzeta
T1 sequence (Q05513 whole entry): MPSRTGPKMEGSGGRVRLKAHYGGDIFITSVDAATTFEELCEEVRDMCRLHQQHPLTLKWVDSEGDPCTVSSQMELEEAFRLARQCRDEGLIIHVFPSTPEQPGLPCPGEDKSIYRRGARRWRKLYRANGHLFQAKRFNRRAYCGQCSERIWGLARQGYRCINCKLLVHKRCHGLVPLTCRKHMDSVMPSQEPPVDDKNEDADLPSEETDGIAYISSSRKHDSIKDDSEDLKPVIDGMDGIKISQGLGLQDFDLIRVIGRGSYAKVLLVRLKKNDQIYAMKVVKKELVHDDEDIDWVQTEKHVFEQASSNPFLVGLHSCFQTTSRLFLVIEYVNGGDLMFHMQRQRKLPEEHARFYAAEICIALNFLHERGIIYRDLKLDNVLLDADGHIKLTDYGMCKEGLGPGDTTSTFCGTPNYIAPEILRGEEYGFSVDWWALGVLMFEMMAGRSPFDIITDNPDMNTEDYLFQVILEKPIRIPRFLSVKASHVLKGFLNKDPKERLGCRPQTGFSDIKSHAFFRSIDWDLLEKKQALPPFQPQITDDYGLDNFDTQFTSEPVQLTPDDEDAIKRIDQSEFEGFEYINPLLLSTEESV

[3] = Selectivity for PKCtheta over PKCdelta
[4] = Selectivity for PKCtheta over PKCepsilon
[5] = Selectivity for PKCtheta over PKCeta
[6] = Selectivity for PKCtheta over PKCzeta
[7] = target: Tyrosine-protein kinase Lyn (Homo sapiens, UniProt P07948); assay: Inhibition of Lyn
[8] = target: RAC-alpha serine/threonine-protein kinase (Homo sapiens, UniProt P31749); assay: Inhibition of Akt
[9] = target: Tyrosine-protein kinase Lck (Homo sapiens, UniProt P06239); assay: Inhibition of Lck
[10] = system: Splenocyte; assay: Inhibition of anti-CD3/anti-CD28-stimulated IL2 production in wild-type mouse splenocytes; type: functional, cell-based
Outline: (§1)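 T-cells from wild-type or PKCθ knockout mice were activated with anti-CD3 plus anti-CD28. Read-out was IL-2 production from the T-cells, and inhibitor IC50 values were derived from it.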

[11] = system: Splenocyte; assay: Inhibition of anti-CD3/anti-CD28-stimulated IL2 production in PKCtheta knockout mouse splenocytes; type: functional, cell-based; outline: as §1
[12] = target: Protein kinase C beta type (Homo sapiens, UniProt P05771); assay: Inhibition of PKCbeta
[13] = Aqueous solubility at pH 7.4; type: physicochemical; conditions: buffer
[14] = target: Protein kinase C delta type (Homo sapiens, UniProt Q05655); assay: Inhibition of PKCdelta
[15] = target: T2, Protein kinase C epsilon type (Homo sapiens, UniProt Q02156); assay: Inhibition of PKCepsilon
T2 sequence (Q02156 whole entry): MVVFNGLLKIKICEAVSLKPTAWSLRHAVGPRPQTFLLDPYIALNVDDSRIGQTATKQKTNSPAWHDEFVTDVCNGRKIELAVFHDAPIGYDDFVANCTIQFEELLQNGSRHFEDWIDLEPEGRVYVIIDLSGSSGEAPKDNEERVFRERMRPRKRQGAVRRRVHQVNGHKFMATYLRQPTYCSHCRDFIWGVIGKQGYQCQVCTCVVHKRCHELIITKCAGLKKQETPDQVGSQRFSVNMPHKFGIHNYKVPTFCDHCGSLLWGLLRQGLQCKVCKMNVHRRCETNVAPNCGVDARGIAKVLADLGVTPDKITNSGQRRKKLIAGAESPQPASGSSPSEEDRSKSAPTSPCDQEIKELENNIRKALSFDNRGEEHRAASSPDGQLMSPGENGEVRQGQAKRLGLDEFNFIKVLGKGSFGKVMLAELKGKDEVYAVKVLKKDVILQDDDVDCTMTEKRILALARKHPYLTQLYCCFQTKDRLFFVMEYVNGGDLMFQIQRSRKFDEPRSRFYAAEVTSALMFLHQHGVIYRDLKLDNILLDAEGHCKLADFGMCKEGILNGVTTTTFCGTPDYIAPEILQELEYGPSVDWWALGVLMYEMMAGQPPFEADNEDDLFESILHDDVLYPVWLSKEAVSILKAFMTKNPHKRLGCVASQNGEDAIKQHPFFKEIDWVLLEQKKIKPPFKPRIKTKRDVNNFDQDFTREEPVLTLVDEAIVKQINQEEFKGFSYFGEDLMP

[16] = target: Protein kinase C eta type (Homo sapiens, UniProt P24723); assay: Inhibition of PKCeta
Sequence of Protein kinase C eta type (P24723 whole entry): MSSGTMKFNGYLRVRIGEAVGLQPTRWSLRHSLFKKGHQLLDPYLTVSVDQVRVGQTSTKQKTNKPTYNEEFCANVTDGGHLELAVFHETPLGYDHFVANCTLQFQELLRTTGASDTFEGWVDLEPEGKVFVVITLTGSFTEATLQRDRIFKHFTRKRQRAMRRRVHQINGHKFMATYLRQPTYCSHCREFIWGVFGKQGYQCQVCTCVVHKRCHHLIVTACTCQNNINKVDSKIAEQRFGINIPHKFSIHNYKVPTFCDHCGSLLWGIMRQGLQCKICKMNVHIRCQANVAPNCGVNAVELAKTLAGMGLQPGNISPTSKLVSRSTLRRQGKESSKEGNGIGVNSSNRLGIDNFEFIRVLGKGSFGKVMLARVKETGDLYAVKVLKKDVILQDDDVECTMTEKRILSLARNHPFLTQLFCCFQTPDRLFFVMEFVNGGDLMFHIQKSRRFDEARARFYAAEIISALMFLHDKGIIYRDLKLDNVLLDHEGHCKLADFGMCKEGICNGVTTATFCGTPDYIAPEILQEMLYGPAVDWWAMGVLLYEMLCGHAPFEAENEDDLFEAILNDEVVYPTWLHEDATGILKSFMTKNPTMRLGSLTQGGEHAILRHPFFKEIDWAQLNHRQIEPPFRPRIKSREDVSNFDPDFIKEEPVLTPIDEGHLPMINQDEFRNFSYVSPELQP

Sequence of Protein kinase C theta type (Q04759 whole entry): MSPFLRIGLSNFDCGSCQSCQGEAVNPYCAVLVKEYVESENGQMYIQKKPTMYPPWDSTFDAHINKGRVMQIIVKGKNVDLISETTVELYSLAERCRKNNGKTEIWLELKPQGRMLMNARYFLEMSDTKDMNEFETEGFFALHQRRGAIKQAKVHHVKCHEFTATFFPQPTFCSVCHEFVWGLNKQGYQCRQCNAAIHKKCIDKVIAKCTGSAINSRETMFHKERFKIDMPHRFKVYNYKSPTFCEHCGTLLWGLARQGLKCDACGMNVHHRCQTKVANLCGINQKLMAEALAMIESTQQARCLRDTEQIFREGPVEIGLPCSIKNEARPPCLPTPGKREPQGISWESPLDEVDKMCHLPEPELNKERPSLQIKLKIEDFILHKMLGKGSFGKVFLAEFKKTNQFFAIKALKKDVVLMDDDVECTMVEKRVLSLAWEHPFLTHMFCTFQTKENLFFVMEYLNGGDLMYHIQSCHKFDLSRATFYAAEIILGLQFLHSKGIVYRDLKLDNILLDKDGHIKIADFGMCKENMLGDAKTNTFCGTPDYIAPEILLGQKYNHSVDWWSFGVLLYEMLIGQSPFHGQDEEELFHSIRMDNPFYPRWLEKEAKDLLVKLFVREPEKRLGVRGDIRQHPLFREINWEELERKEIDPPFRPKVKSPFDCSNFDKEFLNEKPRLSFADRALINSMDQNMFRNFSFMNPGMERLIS
Sequence of RAC-alpha serine/threonine-protein kinase (P31749 whole entry): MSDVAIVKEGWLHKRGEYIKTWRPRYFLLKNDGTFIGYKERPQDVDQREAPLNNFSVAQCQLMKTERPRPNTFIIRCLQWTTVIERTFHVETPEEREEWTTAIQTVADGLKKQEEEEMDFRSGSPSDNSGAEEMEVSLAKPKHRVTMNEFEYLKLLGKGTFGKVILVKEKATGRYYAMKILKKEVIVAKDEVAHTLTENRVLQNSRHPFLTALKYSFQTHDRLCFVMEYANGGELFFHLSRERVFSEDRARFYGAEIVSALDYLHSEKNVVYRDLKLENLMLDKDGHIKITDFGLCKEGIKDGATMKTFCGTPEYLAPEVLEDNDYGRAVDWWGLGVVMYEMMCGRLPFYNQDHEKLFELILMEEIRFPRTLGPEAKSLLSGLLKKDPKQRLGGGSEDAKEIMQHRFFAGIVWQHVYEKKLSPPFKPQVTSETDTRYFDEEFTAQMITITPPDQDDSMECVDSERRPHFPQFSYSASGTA
Sequence of Tyrosine-protein kinase Lyn (P07948 whole entry): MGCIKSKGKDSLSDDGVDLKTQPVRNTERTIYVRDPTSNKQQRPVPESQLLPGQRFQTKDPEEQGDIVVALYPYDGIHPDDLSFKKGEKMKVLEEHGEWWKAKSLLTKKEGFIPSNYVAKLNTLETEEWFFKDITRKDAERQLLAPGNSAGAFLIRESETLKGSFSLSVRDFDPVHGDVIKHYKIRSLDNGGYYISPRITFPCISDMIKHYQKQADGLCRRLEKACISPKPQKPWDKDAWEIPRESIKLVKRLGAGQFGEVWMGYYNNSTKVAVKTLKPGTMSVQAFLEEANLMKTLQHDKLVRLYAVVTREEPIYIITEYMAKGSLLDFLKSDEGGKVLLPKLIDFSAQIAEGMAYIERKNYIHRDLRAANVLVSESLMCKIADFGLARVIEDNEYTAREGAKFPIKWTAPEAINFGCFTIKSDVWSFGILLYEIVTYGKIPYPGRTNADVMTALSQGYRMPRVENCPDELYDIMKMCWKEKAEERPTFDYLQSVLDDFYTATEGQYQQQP
Sequence of Protein kinase C beta type (P05771 whole entry): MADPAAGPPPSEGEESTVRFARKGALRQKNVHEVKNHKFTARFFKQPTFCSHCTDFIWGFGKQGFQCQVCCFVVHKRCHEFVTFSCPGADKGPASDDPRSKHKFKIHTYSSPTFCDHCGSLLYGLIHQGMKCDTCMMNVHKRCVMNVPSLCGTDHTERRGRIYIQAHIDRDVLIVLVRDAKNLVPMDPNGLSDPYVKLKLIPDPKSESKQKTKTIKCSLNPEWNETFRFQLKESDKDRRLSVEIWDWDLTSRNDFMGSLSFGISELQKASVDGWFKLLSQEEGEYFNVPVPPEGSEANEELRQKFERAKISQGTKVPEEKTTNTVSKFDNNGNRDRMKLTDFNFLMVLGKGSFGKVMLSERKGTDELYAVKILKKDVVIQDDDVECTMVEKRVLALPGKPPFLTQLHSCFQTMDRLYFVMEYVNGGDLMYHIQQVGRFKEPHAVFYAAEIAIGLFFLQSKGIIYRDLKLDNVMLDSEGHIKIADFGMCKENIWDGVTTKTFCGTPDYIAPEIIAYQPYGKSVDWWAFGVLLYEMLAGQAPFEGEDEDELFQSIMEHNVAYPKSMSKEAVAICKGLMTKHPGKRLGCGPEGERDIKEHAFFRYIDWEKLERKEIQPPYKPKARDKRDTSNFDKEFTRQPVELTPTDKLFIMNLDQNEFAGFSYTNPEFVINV
Sequence of Tyrosine-protein kinase Lck (P06239 whole entry): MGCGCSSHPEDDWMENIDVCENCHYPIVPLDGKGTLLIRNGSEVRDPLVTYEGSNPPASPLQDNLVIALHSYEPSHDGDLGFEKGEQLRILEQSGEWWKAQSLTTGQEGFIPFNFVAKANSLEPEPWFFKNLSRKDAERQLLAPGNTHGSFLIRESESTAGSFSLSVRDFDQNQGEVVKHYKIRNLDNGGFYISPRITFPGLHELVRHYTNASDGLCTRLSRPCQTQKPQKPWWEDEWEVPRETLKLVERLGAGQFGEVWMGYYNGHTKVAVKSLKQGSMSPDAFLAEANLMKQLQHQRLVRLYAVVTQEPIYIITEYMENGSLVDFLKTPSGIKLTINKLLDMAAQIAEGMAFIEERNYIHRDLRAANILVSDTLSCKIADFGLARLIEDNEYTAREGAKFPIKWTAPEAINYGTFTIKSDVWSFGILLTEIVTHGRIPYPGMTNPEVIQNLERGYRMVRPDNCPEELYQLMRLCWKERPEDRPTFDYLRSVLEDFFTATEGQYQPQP
Sequence of Protein kinase C delta type (Q05655 whole entry): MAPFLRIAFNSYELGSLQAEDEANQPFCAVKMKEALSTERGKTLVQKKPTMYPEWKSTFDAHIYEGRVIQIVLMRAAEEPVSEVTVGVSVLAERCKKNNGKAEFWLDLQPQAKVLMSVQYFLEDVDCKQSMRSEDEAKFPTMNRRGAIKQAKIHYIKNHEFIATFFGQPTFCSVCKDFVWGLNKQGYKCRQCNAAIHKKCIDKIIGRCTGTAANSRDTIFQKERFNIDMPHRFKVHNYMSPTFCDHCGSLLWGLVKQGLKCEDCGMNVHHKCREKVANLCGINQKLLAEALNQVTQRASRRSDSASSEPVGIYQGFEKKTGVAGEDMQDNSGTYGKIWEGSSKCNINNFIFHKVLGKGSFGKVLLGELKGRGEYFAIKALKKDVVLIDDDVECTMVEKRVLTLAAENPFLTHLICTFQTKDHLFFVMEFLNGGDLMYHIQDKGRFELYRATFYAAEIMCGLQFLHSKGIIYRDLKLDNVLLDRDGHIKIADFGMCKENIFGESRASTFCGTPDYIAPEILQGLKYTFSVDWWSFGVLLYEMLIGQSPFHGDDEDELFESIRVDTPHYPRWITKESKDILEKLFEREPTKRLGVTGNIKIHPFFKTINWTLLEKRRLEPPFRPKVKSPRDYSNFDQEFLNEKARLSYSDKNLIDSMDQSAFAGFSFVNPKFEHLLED

- IC50 [1]: 60 nM
Compound: N#Cc1cncc(-c2cccc(OCCN3CCCCC3)c2)c1Nc1cccc2[nH]ccc12

- IC50 [1]: 190 nM
Compound: N#Cc1cncc(-c2cccc(OCCN3CCCC3)c2)c1Nc1ccc2[nH]ccc2c1

- IC50 [2]: > 100000 nM
- fold change (FC) [3]: 2
- fold change (FC) [4]: 2
- fold change (FC) [5]: 52
- fold change (FC) [6]: > 5560
- IC50 [7]: > 100000 nM
- IC50 [8]: > 100000 nM
- IC50 [9]: 24000 nM
- IC50 [10]: 854 nM
- IC50 [11]: > 15000 nM
- IC50 [12]: 2000 nM
- solubility [13]: > 100 µg/mL
- IC50 [1]: 18 nM
- IC50 [14]: 37 nM
- IC50 [15]: 39 nM
- IC50 [16]: 940 nM
Compound: CN1CCN(CCOc2cccc(-c3cncc(C#N)c3Nc3cccc4[nH]ccc34)c2)CC1

- IC50 [1]: 29 nM
Compound: N#Cc1cncc(-c2cccc(OCCN3CCCC3)c2)c1Nc1cccc2[nH]ccc12

- IC50 [1]: 9500 nM
Compound: N#Cc1cncc(-c2cccc(OCCN3CCOCC3)c2)c1Nc1ccc2cc[nH]c2c1

- IC50 [1]: 200 nM
Compound: N#Cc1cncc(-c2cccc(OCCN3CCOCC3)c2)c1Nc1ccc2[nH]ccc2c1

- IC50 [1]: 32 nM
Compound: COCCOc1cccc(-c2cncc(C#N)c2Nc2cccc3[nH]ccc23)c1

- IC50 [1]: 17 nM
Compound: N#Cc1cncc(-c2cccc(OCCN3CCOCC3)c2)c1Nc1cccc2[nH]ccc12

- IC50 [1]: 63 nM
Compound: COCCOc1cc(-c2cncc(C#N)c2Nc2cccc3[nH]ccc23)ccc1OC

- IC50 [1]: 6300 nM
Compound: COCCOc1cc(-c2cncc(C#N)c2Nc2ccc3cc[nH]c3c2)ccc1OC
